# According to ChEMBL document CHEMBL3091301, “Xanthohumol modulates inflammation, oxidative stress, and angiogenesis in type 1 diabetic rat skin wound healing” (2013):
# The source made the active and inactive calls. The rule behind the calls is not given here.
# What was measured:
# Rattus norvegicus [1] = experiment: Antiangiogenic activity in streptozotocin-induced diabetic Wistar rat model assessed as decrease in microvessel density in wound region at 10 mg/L, po administered with superbock stout beer for […] prior to wounding measured on day 7 post-wounding by wound healing assay; format: functional, organism-based
# Procedure, shortened: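 Beverage given ad libitum, renewed every two days, kept in dark bottles. Vessels counted in three dorsal skin wound sections per animal and normalized to section area; each separate stained endothelial cell or cluster counted as one vessel; n = 4–6.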
# Rattus norvegicus [2] = experiment: Antiinflammatory activity in streptozotocin-induced diabetic Wistar rat model assessed as reduction in IL1beta level in serum at 10 mg/L, po administered with superbock stout beer for 5 weeks prior to wounding measured on day 7 post-wounding by ELISA (reference value: 20.94 +/- 2.17 pg/mL); format: functional
# Rattus norvegicus [3] = experiment: (§1) Antioxidant activity in streptozotocin-induced diabetic Wistar rat model assessed as reduction in hepatic protein carbonylation at 10 mg/L, po administered with superbock stout beer for 5 weeks prior to wounding measured on day 7 post-wounding by Western blotting analysis (reference value: 13.80 +/- 1.12%); format: functional; design: scale not given: the % may be the effect or the level left
# Rattus norvegicus [4] = experiment: Antioxidant activity in streptozotocin-induced diabetic Wistar rat model assessed as reduction in protein carbonylation in kidney at 10 mg/L, po administered with superbock stout beer for 5 weeks prior to wounding measured on day 7 post-wounding by Western blotting analysis relative to control; format: functional, organism-based
# Rattus norvegicus [5] = experiment: as §1, with “3-NT” for “hepatic”, “expression in liver” for “carbonylation”, “5.52” for “13.80”, “1.64%)” for “1.12%)”; format: functional; design: scale not given: the % may be the effect or the level left
# Rattus norvegicus [6] = experiment: Antiinflammatory activity in streptozotocin-induced diabetic Wistar rat model assessed as reduction in nitric oxide level in serum at 10 mg/L, po administered with superbock stout beer for 5 weeks prior to wounding measured on day 7 post-wounding by Griess method relative to control; format: functional, organism-based
# Rattus norvegicus [7] = experiment: Antiangiogenic activity in streptozotocin-induced diabetic Wistar rat model assessed as reduction in VEGF-A level in plasma at 10 mg/L, po administered with superbock stout beer for 5 weeks prior to wounding measured on day 7 post-wounding by ELISA; format: functional, organism-based
# Procedure, shortened: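 STZ-diabetic male Wistar rats (50 mg/kg i.p.; glucose >250 mg/dL) drinking the beverage ad libitum for five weeks, with skin injury. Plasma VEGF-A measured by rat VEGF Quantikine ELISA per kit instructions; means ± SEM, n = 4–6; ANOVA with Bonferroni.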
# Rattus norvegicus [8] = experiment: Antioxidant activity in streptozotocin-induced diabetic Wistar rat model assessed as increase in reduced glutathione level in serum at 10 mg/L, po administered with superbock stout beer for 5 weeks prior to wounding measured on day 7 post-wounding by RP-HPLC analysis; format: functional, organism-based
# Procedure, shortened: (§2)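 Plasma reduced and oxidized glutathione separated and quantified by reversed-phase HPLC with a GSH/GSSG kit. Samples came from skin-injured STZ-diabetic rats after five weeks of ad libitum beverage. Expressed as percent of control; n = 4–6.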
# Rattus norvegicus [9] = experiment: Antioxidant activity in streptozotocin-induced diabetic Wistar rat model assessed as increase in reduced/oxidized glutathione ratio in serum at 10 mg/L, po administered with superbock stout beer for 5 weeks prior to wounding measured on day 7 post-wounding by RP-HPLC analysis; format: functional, organism-based; procedure, shortened: as §2
# Rattus norvegicus [10] = experiment: Antioxidant activity in streptozotocin-induced diabetic Wistar rat model assessed as […] in H2O2 release in liver at 10 mg/L, po administered with superbock stout beer for 5 weeks prior to wounding measured on day 7 post-wounding by fluorescence assay relative to control; format: functional, organism-based
# Procedure, shortened: (§3)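 Fresh kidney or liver cut into 3 mm3 pieces and incubated 90 min at 37 °C in oxygenated, shaken Krebs-HEPES (pH 7.4, 5 mM glucose). H2O2 released measured by Amplex Red fluorescence. Expressed as percent of healthy control; means ± SEM, n = 4–6.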
# Rattus norvegicus [11] = experiment: Antioxidant activity in streptozotocin-induced diabetic Wistar rat model assessed as decrease in H2O2 release in kidney at 10 mg/L, po administered with superbock stout beer for 5 weeks prior to wounding measured on day 7 post-wounding by fluorescence assay relative to control; format: functional, organism-based; procedure, shortened: as §3
# Rattus norvegicus [12] = experiment: Antiinflammatory activity in streptozotocin-induced diabetic Wistar rat model assessed as reduction in N-acetylglucosaminidase level in serum at 10 mg/L, po administered with superbock stout beer for 5 weeks prior to wounding measured on day 7 post-wounding relative to control; format: functional, organism-based
# Rattus norvegicus [13] = experiment: as §1, with “3-NT” for “hepatic”, “expression in kidney” for “carbonylation”, “3.76” for “13.80”, “0.57%)” for “1.12%)”; format: functional; design: scale not given: the % may be the effect or the level left
smiles,measurement,setting,value
COc1cc(O)c(CC=C(C)C)c(O)c1C(=O)/C=C/c1ccc(O)cc1 [XANTHOHUMOL],Activity,Rattus norvegicus [1],Active
same,Activity,Rattus norvegicus [2],13.36 pg/mL
same,Activity,Rattus norvegicus [3],4.67%
same,Activity,Rattus norvegicus [4],Active
same,Activity,Rattus norvegicus [5],1.38%
same,Activity,Rattus norvegicus [6],Active
same,Activity,Rattus norvegicus [7],Active
same,Activity,Rattus norvegicus [8],Active
same,Activity,Rattus norvegicus [9],Active
same,Activity,Rattus norvegicus [10],Active
same,Activity,Rattus norvegicus [11],Active
same,Activity,Rattus norvegicus [12],Active
same,Activity,Rattus norvegicus [13],1.99%
